Active and inactive are the calls of the source. The calls are words filed in the database; no cut-off is given here.
Assays:
[1] = Ratio of AUC in in vitro kinetic model containing Mueller-Hinton broth and methicillin-susceptible Staphylococcus aureus ATCC 13709 to MIC for methicillin-susceptible Staphylococcus aureus ATCC 13709 in bacterial regrowth stage; assay type: functional
Staphylococcus aureus [2] = experiment: Antibacterial activity against methicillin-susceptible Staphylococcus aureus ATCC 13709 assessed as bacterial killing at 10 times MIC after 6 hrs in PBS-nutrient depleted medium; assay type: functional, organism-based
Staphylococcus aureus [3] = experiment: Antibacterial activity against methicillin-resistant Staphylococcus aureus ATCC 33591 assessed as change in bacterial burden at 10 mg/liter after 6 hrs; assay type: functional
Summary of the method: (§1)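 In vitro kinetic model: spinner flask with 0.45-μm filter and prefilter, stirred, M-H broth at 37°C, starting inoculum approx. 5 × 10⁵ CFU/ml. Single initial drug dose of 1.0 to 40 mg/liter, with flow set to give a half-life of approx. 8 h. Viable counts at 0, 2, 4, 6, 8, 12 and 24 h. Duplicate runs per strain and concentration.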

Staphylococcus aureus [4] = experiment: Antibacterial activity against methicillin-resistant Staphylococcus aureus ATCC 33591 assessed as change in bacterial burden at 2.5 mg/liter after 24 hrs; assay type: functional; summary of the method: as §1
Staphylococcus aureus [5] = experiment: Antibacterial activity against methicillin-resistant Staphylococcus aureus ATCC 33591 assessed as bacterial killing at 50 times MIC after 24 hrs in presence of human albumin; assay type: functional, organism-based
Summary of the method: (§2)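 Static time-kill in M-H broth, in M-H broth with 40 g/liter fatty-acid-free purified human albumin, or in M-H broth with inactivated 50% human serum. Inoculum approx. 5 × 10⁵ CFU/ml, drug at 0.5, 1, 2.5, 5, 10, 25 and 50× MIC, 37°C. Samples at 0, 3, 6, 12 and 24 h plated on blood agar, counted after 24 h. Detection limit 5 × 10¹ CFU/ml. Run in duplicate.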

Staphylococcus aureus [6] = experiment: Antibacterial activity against methicillin-susceptible Staphylococcus aureus ATCC 13709 assessed as bacterial killing at 10 times MIC after 6 hrs in MH-broth; assay type: functional, organism-based
Staphylococcus aureus [7] = experiment: Antibacterial activity against methicillin-susceptible Staphylococcus aureus ATCC 13709 assessed as change in bacterial burden at 10 mg/liter after 24 hrs; assay type: functional; summary of the method: as §1
Staphylococcus aureus [8] = experiment: Antibacterial activity against methicillin-susceptible Staphylococcus aureus ATCC 13709 assessed as change in bacterial burden at 40 mg/liter after 2 hrs; assay type: functional; summary of the method: as §1
Staphylococcus aureus [9] = experiment: Antibacterial activity against methicillin-susceptible Staphylococcus aureus ATCC 13709 assessed as change in bacterial burden at 5 mg/liter after 24 hrs; assay type: functional
Staphylococcus aureus [10] = experiment: Antibacterial activity against methicillin-resistant Staphylococcus aureus ATCC 33591 assessed as change in bacterial burden at 5 mg/liter after 4 hrs; assay type: functional; summary of the method: as §1
Staphylococcus aureus [11] = experiment: Antibacterial activity against methicillin-resistant Staphylococcus aureus ATCC 33591 assessed as bacterial regrowth at 0.5 times MIC after 24 hrs in presence of human albumin; assay type: functional, organism-based; summary of the method: as §2
Staphylococcus aureus [12] = experiment: Antibacterial activity against methicillin-susceptible Staphylococcus aureus ATCC 13709 assessed as change in bacterial burden at 2.5 mg/liter after 6 hrs; assay type: functional
Staphylococcus aureus [13] = experiment: Antibacterial activity against methicillin-susceptible Staphylococcus aureus ATCC 13709 assessed as change in bacterial burden at 10 mg/liter after 4 hrs; assay type: functional
Staphylococcus aureus [14] = experiment: Antibacterial activity against methicillin-resistant Staphylococcus aureus ATCC 33591 assessed as change in bacterial burden at 40 mg/liter after 4 hrs; assay type: functional; summary of the method: as §1
Staphylococcus aureus [15] = experiment: Antibacterial activity against methicillin-susceptible Staphylococcus aureus ATCC 13709 assessed as bacterial killing at 0.5 to 50 times MIC after 24 hrs; assay type: functional; summary of the method: as §2
Staphylococcus aureus [16] = experiment: Antibacterial activity against methicillin-susceptible Staphylococcus aureus ATCC 13709 assessed as change in bacterial burden at 20 mg/liter after 8 hrs; assay type: functional; summary of the method: as §1

For CCCCCCCCCCNCCN[C@@]1(C)C[C@H](O[C@H]2[C@H](Oc3c4cc5cc3Oc3ccc(cc3Cl)[C@@H](O)[C@@H](NC(=O)[C@@H](CC(C)C)NC)C(=O)N[C@@H](CC(N)=O)C(=O)N[C@H]5C(=O)N[C@H]3C(=O)N[C@H](C(=O)N[C@H](C(=O)O)c5cc(O)c(CNCP(=O)(O)O)c(O)c5-c5cc3ccc5O)[C@H](O)c3ccc(c(Cl)c3)O4)O[C@H](CO)[C@@H](O)[C@@H]2O)O[C@@H](C)[C@H]1O [TELAVANCIN], the Activity [1] was “inactive”, the Activity (Staphylococcus aureus [2]) was “Active” and the deltalog10CFU/ml (Staphylococcus aureus [3]) was -3. The deltalog10CFU/ml (Staphylococcus aureus [4]) was -3.6, the Activity (Staphylococcus aureus [5]) was “Active” and the Activity (Staphylococcus aureus [6]) was “Active”. The deltalog10CFU/ml (Staphylococcus aureus [7]) was -4.5, the deltalog10CFU/ml (Staphylococcus aureus [8]) was -1.9 and the deltalog10CFU/ml (Staphylococcus aureus [9]) was -4.7. For the same compound, the deltalog10CFU/ml (Staphylococcus aureus [10]) was -2.1, the Activity (Staphylococcus aureus [11]) was “Active” and the deltalog10CFU/ml (Staphylococcus aureus [12]) was -2.6. For the same compound, the deltalog10CFU/ml (Staphylococcus aureus [13]) was -2.4, the deltalog10CFU/ml (Staphylococcus aureus [14]) was -2.7 and the LCK (Staphylococcus aureus [15]) was over 3. The deltalog10CFU/ml (Staphylococcus aureus [16]) was -4.6.

Source: ChEMBL document CHEMBL1154419, “Pharmacodynamic effects of telavancin against methicillin-resistant and methicillin-susceptible Staphylococcus aureus strains in the presence of human albumin or serum and in an in vitro kinetic model” (Antimicrob Agents Chemother, 2007)
